In brackets after ≈: the same amount, converted by molar mass.
Tests used:
[1] = system: Pseudomonas aeruginosa; experiment: Antimicrobial activity against Pseudomonas aeruginosa ATCC 27853 incubated for 18 hrs by CLSI method; assay type: functional; details: ATCC 27853, 18 h
How it was run: (§1)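 Screen run by CO-ADD: mid-log cultures in cation-adjusted MHB, 5 × 10^5 CFU/mL, compounds at up to 32 μg/mL in 1:2 serial dilutions (8 steps), final DMSO ≤0.5%, duplicate. 37 °C for 18 h without shaking; OD600 read against media-only and untreated-bacteria references. MIC = lowest concentration giving ≥80% inhibition; colistin standard.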

[2] = system: Clostridioides difficile; experiment: Antibacterial activity against Clostridium difficile ATCC 700057 incubated for 48 hrs by CLSI method; assay type: functional; details: ATCC 700057, 48 h
How it was run: (§2)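 Broth microdilution per CLSI anaerobe method in pre-reduced (2-4 h) Brucella broth with haemin and vitamin K, 35 °C anaerobically for 48 h. Compounds from 5 mg/mL DMSO stocks, twofold dilutions in water mixed with double-strength broth; final 0.25–128 μg/mL. […] Triplicate; modal MIC read visually as lowest concentration inhibiting growth.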

[3] = system: Staphylococcus aureus; experiment: Antibacterial activity against methicillin-resistant Staphylococcus aureus NCTC 10442 incubated for 24 hrs by CLSI method; assay type: functional; details: NCTC 10442, 24 h
How it was run: (§3)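 Broth microdilution per CLSI aerobic guidance in Mueller Hinton broth, ambient air, 35 °C for 24 h. DMSO stocks were diluted in water, then serially diluted with double-strength broth inoculum added, for final 0.25–128 μg/mL. […] MIC was read visually as the lowest concentration inhibiting growth; the modal value of triplicates was recorded.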

[4] = system: Acinetobacter baumannii; experiment: Antimicrobial activity against Acinetobacter baumannii ATCC 19606 incubated for 18 hrs by CLSI method; assay type: functional; details: ATCC 19606 = CIP 70.34 = JCM 6841, 18 h; how it was run: as §1
[5] = system: Escherichia coli; experiment: Antibacterial activity against Escherichia coli ATCC 25922 incubated for 18 hrs by CLSI method; assay type: functional; details: ATCC 25922, 18 h; how it was run: as §1
[6] = system: Staphylococcus aureus; experiment: Antimicrobial activity against Staphylococcus aureus ATCC 29213 incubated for 24 hrs by CLSI method; assay type: functional; details: ATCC 29213, 24 h; how it was run: as §3
[7] = Haemolytic activity in sheep erythrocytes at 50 ug/ml incubated for 2 hrs under shaking condition relative to control; assay type: ADME, cell-based, Ovis aries, Erythrocyte; details: read-out: Activity
How it was run: (§4)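 Compounds in PBS mixed with washed sheep erythrocytes (2% final) at 5 or 50 μg/mL, rocked 2 h at 37 °C, centrifuged; supernatant absorbance at 540 nm. PBS-only value subtracted, then expressed relative to water lysis (100%). Triplicate, means reported.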

[8] = system: Klebsiella pneumoniae; experiment: Antibacterial activity against Klebsiella pneumoniae 700603 incubated for 18 hrs by CLSI method; assay type: functional; details: Klebsiella pneumoniae, 700603, 18 h; how it was run: as §1
[9] = system: Staphylococcus aureus; experiment: Antimicrobial activity against Staphylococcus aureus ATCC 43300 incubated for 18 hrs by CLSI method; assay type: functional; details: ATCC 43300, 18 h
[10] = Haemolytic activity in sheep erythrocytes at 5 ug/ml incubated for 2 hrs under shaking condition relative to control; assay type: ADME, cell-based, Ovis aries, Erythrocyte; details: read-out: Activity; how it was run: as §4
[11] = system: Clostridioides difficile; experiment: Antibacterial activity against Clostridium difficile NSW132 RT027 incubated for 48 hrs by CLSI method; assay type: functional; details: NSW132 RT027, 48 h; how it was run: as §2
[12] = Cytotoxicity against human HEK293 cells assessed as reduction in cell growth incubated for 20 hrs by resazurin dye-based fluorometric assay
How it was run: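 HEK293 cells, 5000 per well in DMEM + 10% FBS, exposed to compounds (top 32 μg/mL, 1:2 serial dilution ×8, ≤0.5% DMSO, duplicate) for 20 h at 37 °C, 5% CO2. Resazurin added (2.3 μg/mL final), 3 h further; fluorescence ex 560/em 590 nm. CC50 from sigmoidal dose-response fit against log concentration; tamoxifen standard.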

[13] = system: Streptococcus pneumoniae; experiment: Antibacterial activity against Streptococcus pneumoniae ATCC 49619 incubated for 24 hrs by CLSI method; assay type: functional; details: ATCC 49619, 24 h
How it was run: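 CLSI broth microdilution in MHB with 2.5% lysed horse blood, 5% CO2, 35 °C, 24 h. Compounds from 5 mg/mL DMSO stocks diluted in water plus double-strength broth; final 0.25–128 μg/mL. […] Triplicate; modal MIC read visually as lowest growth-inhibiting concentration.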

[14] = system: Enterococcus faecalis; experiment: Antibacterial activity against Enterococcus faecalis ATCC 29212 incubated for 24 hrs by CLSI method; assay type: functional; details: ATCC 29212, 24 h
[15] = system: Staphylococcus aureus; experiment: Antimicrobial activity against methicillin-resistant Staphylococcus aureus ATCC 43300 incubated for 18 hrs by CLSI method; assay type: functional; details: ATCC 43300, 18 h
[16] = system: Staphylococcus aureus; experiment: Antimicrobial activity against vancomycin resistant Staphylococcus aureus NARSA VRS10 incubated for 18 hrs by CLSI method; assay type: functional; details: NARSA VRS10, 18 h
[17] = system: Streptococcus pneumoniae; experiment: Antibacterial activity against MDR Streptococcus pneumoniae ATCC 700677 incubated for 18 hrs by CLSI method; assay type: functional; details: ATCC 700677, 18 h
[18] = system: Staphylococcus aureus; experiment: Antimicrobial activity against glycopeptide intermediate susceptible/methicillin-resistant Staphylococcus aureus NRS1 incubated for 18 hrs by CLSI method; assay type: functional; details: NRS1, 18 h
[19] = system: Staphylococcus aureus; experiment: Antimicrobial activity against glycopeptide intermediate susceptible Staphylococcus aureus NRS17 incubated for 18 hrs by CLSI method; assay type: functional; details: NRS17, 18 h
[20] = system: Enterococcus faecalis; experiment: Antimicrobial activity against vancomycin-resistant Enterococcus faecalis clinical isolate incubated for 18 hrs by CLSI method; assay type: functional
[21] = system: Staphylococcus aureus; experiment: Antimicrobial activity against methicillin-resistant Staphylococcus aureus clinical isolate with reduced daptomycin susceptibility incubated for 18 hrs by CLSI method; assay type: functional
[22] = system: Staphylococcus aureus; experiment: Antimicrobial activity against methicillin-resistant Staphylococcus aureus clinical isolate incubated for 18 hrs by CLSI method; assay type: functional

| Compound | MIC [1] [µg/mL] | MIC [2] [µg/mL] | MIC [3] [µg/mL] | MIC [4] [µg/mL] | MIC [5] [µg/mL] | MIC [6] [µg/mL] | hemolysis at 2 h, 50 ug/ml [7] [%] | MIC [8] [µg/mL] | MIC [9] [µg/mL] | hemolysis at 2 h, 5 ug/ml [10] [%] | MIC [11] [µg/mL] | CC50 at 20 h [12] [µg/mL] | MIC [13] [µg/mL] | MIC [14] [µg/mL] | MIC [15] [µg/mL] | MIC [16] [µg/mL] | MIC [17] [µg/mL] | MIC [18] [µg/mL] | MIC [19] [µg/mL] | MIC [20] [µg/mL] | also measured |
| --- | --- | --- | --- | --- | --- | --- | --- | --- | --- | --- | --- | --- | --- | --- | --- | --- | --- | --- | --- | --- | --- |
| CC(C)CCOc1ccccc1-c1ccccc1OCc1cn(C[C@@H](CCCCN)NC(=O)[C@@H](CCCNC(=N)N)n2cc(C3CCCCC3)nn2)nn1.Cl.Cl | 8 | 4 | 4 | 16 | 8 | 8 | 22.9 | 16 | 4 | 1.9 | 8 | 14.2 | 4 | 8 | – | – | – | – | – | – | – |
| CC(C)CCOc1ccc2ccccc2c1-c1c(OCc2cn(C[C@@H](CCCCN)NC(=O)CCc3ccccc3)nn2)ccc2ccccc12.Cl | > 32 | 32 | 8 | > 32 | > 32 | 4 | – | > 32 | 4 | – | 32 | 3.5 | 16 | 8 | 2 to 4 | 8 | 8 | 8 to 16 | 8 | 4 | MIC [21]: 8 µg/mL; MIC [22]: 16 µg/mL |
| CC(C)CCOc1ccc2ccccc2c1-c1c(OCc2cn(C[C@@H](CCCNC(=N)N)NC(=O)Cc3ccccc3)nn2)ccc2ccccc12.Cl | > 32 | 64 | 4 | > 32 | > 32 | 4 | 87.4 | > 32 | 4 | 1 | 64 | 16.5 | 8 | 8 | – | – | – | – | – | – | – |
| CC(C)CCOc1ccc2ccccc2c1-c1c(OCc2cn(C[C@@H](CCCCN)NC(=O)[C@@H](CCCNC(=N)N)NC(=O)Cc3ccc4c(c3)OCO4)nn2)ccc2ccccc12.Cl.Cl | – | 8 | 4 | – | – | 4 | – | – | – | – | 32 | – | 4 | 4 | 2 | 4 | 2 | 2 to 4 | 4 | 2 | MIC [21]: 4 µg/mL; MIC [22]: 4 µg/mL |
| CCCCCCCCCC(=O)N[C@@H](Cc1c[nH]c2ccccc12)C(=O)N[C@H](CC(N)=O)C(=O)N[C@@H](CC(=O)O)C(=O)N[C@@H]1C(=O)NCC(=O)N[C@@H](CCCN)C(=O)N[C@@H](CC(=O)O)C(=O)N[C@H](C)C(=O)N[C@@H](CC(=O)O)C(=O)NCC(=O)N[C@H](CO)C(=O)N[C@@H]([C@H](C)CC(=O)O)C(=O)N[C@@H](CC(=O)c2ccccc2N)C(=O)O[C@@H]1C | – | – | – | – | – | – | – | – | – | – | – | – | – | – | 0.5 to 1 (≈ 0.309 to 0.617 µM) | 2 (≈ 1.23 µM) | 1 to 2 (≈ 0.617 to 1.23 µM) | 8 (≈ 4.94 µM) | 8 (≈ 4.94 µM) | 8 (≈ 4.94 µM) | MIC [21]: 4 µg/mL (≈ 2.47 µM); MIC [22]: 2 µg/mL (≈ 1.23 µM) |
| CC(C)CCOc1ccccc1-c1ccccc1OCc1cn(C[C@@H](CCCCN)NC(=O)[C@@H](CCCNC(=N)N)NC(=O)Cc2ccccc2)nn1.Cl.Cl | 32 | 16 | 8 | 32 | 16 | 8 | 17.5 | 32 | 4 | 0.6 | 16 | 32 | 8 | 8 | – | – | – | – | – | – | – |
| CC(C)CCOc1ccc2ccccc2c1-c1c(OCc2cn(C[C@@H](CCCCN)NC(=O)[C@@H](CCCNC(=N)N)n3cc(CC4CCCCC4)nn3)nn2)ccc2ccccc12.Cl.Cl | 32 | 8 | 4 | 16 | 32 | 4 | 88.8 | > 32 | 2 | 1.6 | 16 | > 32 | 4 | 4 | – | – | – | – | – | – | – |
| CC(C)CCOc1ccc2ccccc2c1-c1c(OCc2cn(C[C@@H](CCCCN)NC(=O)Cc3ccc4c(c3)OCO4)nn2)ccc2ccccc12.Cl | – | 32 | 8 | – | – | 8 | – | – | – | – | 32 | – | 16 | 8 | 8 | 8 to 16 | 8 to 16 | 8 to 16 | 16 | 4 | MIC [21]: 8 µg/mL; MIC [22]: > 32 µg/mL |
| CC(C)CCOc1ccccc1-c1ccccc1OCc1cn(C[C@@H](CCCNC(=N)N)NC(=O)OCc2ccccc2)nn1.Cl | > 32 | 32 | 4 | > 32 | > 32 | 4 | 89.1 | > 32 | 8 | 0.7 | 32 | > 32 | 16 | 8 | – | – | – | – | – | – | – |
| CN[C@H](CC(C)C)C(=O)N[C@H]1C(=O)N[C@@H](CC(N)=O)C(=O)N[C@H]2C(=O)N[C@H]3C(=O)N[C@H](C(=O)N[C@H](C(=O)O)c4cc(O)cc(O)c4-c4cc3ccc4O)[C@H](O)c3ccc(c(Cl)c3)Oc3cc2cc(c3O[C@@H]2O[C@H](CO)[C@@H](O)[C@H](O)[C@H]2O[C@H]2C[C@](C)(N)[C@H](O)[C@H](C)O2)Oc2ccc(cc2Cl)[C@H]1O [VANCOMYCIN] | – | 0.5 (≈ 0.345 µM) | – | – | – | – | – | – | – | – | 0.5 (≈ 0.345 µM) | – | 1 (≈ 0.69 µM) | – | – | – | 1 to 2 (≈ 0.69 to 1.38 µM) | 8 (≈ 5.52 µM) | 8 (≈ 5.52 µM) | > 32 | – |
| CC(C)CCOc1ccccc1-c1ccccc1OCc1cn(C[C@@H](CCCNC(=N)N)NC(=O)[C@@H](CCCCN)n2cc(CCc3ccccc3)nn2)nn1.Cl.Cl | 8 | 16 | 4 | 16 | 4 | 4 | 28.8 | 16 | 2 | 1.7 | 16 | 17.4 | 4 | 8 | – | – | – | – | – | – | – |

From ChEMBL document CHEMBL4390663, “Cationic biaryl 1,2,3-triazolyl peptidomimetic amphiphiles: synthesis, antibacterial evaluation and preliminary mechanism of action studies” (Eur J Med Chem, 2019)
